Data published in BindingDB's records for doi:10.1016/j.bmc.2011.08.039 (Ludwig-Maximilians-University Munich, 2011).

Key:
[1] = biological target: T1, Sodium- and chloride-dependent GABA transporter 3 (Mus musculus, UniProt P31650); assay: Inhibition of mouse GAT3-mediated [3H]GABA uptake expressed in human HEK cells
T1 sequence (P31650 whole entry): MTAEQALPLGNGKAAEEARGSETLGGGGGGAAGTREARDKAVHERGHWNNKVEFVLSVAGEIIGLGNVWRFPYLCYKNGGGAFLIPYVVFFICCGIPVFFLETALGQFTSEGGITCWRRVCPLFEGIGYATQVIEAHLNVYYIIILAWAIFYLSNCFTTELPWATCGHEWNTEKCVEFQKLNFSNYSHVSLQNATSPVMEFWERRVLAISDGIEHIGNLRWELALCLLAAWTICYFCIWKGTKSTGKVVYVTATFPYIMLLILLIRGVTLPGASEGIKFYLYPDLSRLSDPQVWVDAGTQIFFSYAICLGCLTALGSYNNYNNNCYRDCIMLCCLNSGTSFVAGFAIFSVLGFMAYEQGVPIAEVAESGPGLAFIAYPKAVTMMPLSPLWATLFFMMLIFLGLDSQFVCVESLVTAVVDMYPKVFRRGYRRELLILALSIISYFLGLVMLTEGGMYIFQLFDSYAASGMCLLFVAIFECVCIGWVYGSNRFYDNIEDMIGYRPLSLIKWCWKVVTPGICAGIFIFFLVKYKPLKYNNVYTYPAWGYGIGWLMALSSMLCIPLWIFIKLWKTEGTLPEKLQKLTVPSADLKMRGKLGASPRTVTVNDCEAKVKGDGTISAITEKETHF
Procedure, shortened: (§1)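 Specific [3H]GABA uptake was measured at the murine transporter subtype, and results are given as pIC50 ± SEM from three independent experiments, each run in triplicate.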

[2] = biological target: T2, Sodium- and chloride-dependent GABA transporter 2 (Mus musculus, UniProt P31649); assay: Inhibition of mouse GAT2-mediated [3H]GABA uptake expressed in human HEK cells; procedure, shortened: as §1
T2 sequence (P31649 whole entry): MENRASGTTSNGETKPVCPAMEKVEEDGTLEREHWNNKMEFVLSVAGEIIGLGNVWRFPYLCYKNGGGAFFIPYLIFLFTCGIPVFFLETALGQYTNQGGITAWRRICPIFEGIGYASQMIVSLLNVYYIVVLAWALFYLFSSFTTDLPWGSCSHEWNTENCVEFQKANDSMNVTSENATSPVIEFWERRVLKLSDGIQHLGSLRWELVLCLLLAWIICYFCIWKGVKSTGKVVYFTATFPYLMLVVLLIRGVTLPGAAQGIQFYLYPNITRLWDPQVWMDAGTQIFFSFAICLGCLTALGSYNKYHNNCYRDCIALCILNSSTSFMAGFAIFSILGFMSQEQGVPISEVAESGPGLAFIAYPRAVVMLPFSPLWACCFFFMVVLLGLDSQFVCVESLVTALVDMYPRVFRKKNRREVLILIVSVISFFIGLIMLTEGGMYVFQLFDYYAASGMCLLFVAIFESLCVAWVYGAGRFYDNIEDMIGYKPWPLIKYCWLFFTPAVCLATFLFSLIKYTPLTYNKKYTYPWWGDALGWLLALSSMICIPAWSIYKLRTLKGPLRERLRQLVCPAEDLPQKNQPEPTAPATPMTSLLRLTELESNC

[3] = Inhibition of mouse GAT3-mediated [3H]GABA uptake expressed in BHK cells
[4] = Inhibition of mouse GAT2-mediated [3H]GABA uptake expressed in BHK cells

| SMILES | IC50 [1] [µM] | IC50 [2] [µM] | IC50 [3] [µM] | IC50 [4] [µM] |
| --- | --- | --- | --- | --- |
| c1ccc(Cn2nnnc2CNC(c2ccccc2)c2ccccc2)cc1 | 16.2 |  |  |  |
| CC(C)(C)CC(C)(C)n1nnnc1CNCCC=C(c1ccccc1)c1ccccc1 | 12.3 |  |  |  |
| CC(C)(C)CC(C)(C)n1nnnc1CNCCCC(c1ccccc1)c1ccccc1 | 12.9 | 16.6 |  |  |
| CC(C)(C)CC(C)(C)n1nnnc1CNCC=C(c1ccccc1)c1ccccc1 | 22.9 | 10.2 |  |  |
| C(CNCc1nnnn1C1CCCCC1)=C(c1ccccc1)c1ccccc1 | 18.2 | 24.5 |  |  |
| C(CNCc1nnnn1Cc1ccccc1)=C(c1ccccc1)c1ccccc1 | 34.7 | 24.5 |  |  |
| COc1ccccc1C1(O)CCN(CCCn2c3ccccc3c3ccccc32)CC1 | 11.7 | 8.13 | 40.7 | 1.41 |

The next lines start with results.

| IC50 [1] [µM] | IC50 [2] [µM] | SMILES | IC50 [3] [µM] | IC50 [4] [µM] |
| --- | --- | --- | --- | --- |
| 44.7 |  | c1ccc(Cn2nnnc2CNCC(c2ccccc2)c2ccccc2)cc1 |  |  |
| 17.4 | 21.9 | c1ccc(C(CCCNCc2nnnn2C2CCCCC2)c2ccccc2)cc1 |  |  |
| 40.7 | 15.5 | c1ccc(Cn2nnnc2CNCCCC(c2ccccc2)c2ccccc2)cc1 |  |  |
| 21.4 |  | C(CCNCc1nnnn1C1CCCCC1)=C(c1ccccc1)c1ccccc1 |  |  |
| 60.3 |  | CC(C)(C)CC(C)(C)n1nnnc1CNC(c1ccccc1)c1ccccc1 |  |  |
| 8.13 |  | CC(C)(C)CC(C)(C)n1nnnc1CNCCC(c1ccccc1)c1ccccc1 |  |  |
| 24.5 |  | c1ccc(C(NCc2nnnn2C2CCCCC2)c2ccccc2)cc1 |  |  |
